Experimental data taken from ChEMBL document CHEMBL2057200, “Design and synthesis of potent antagonists containing rigid spirocyclic privileged structures for the CGRP receptor” (Bioorg Med Chem Lett, 2012).

Legend:
[1] = biological target: T1, Calcitonin gene-related peptide type 1 receptor (Homo sapiens, UniProt O60894+Q16602); experiment: Displacement of [125I]CGRP from CGRP receptor in human SK-N-MC cells; type: cell-based
Summary of the method: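 Radioligand competition binding in human neuroblastoma SK-N-MC cells, which endogenously express CGRP receptor of identical sequence to the cloned human receptor. IC50 determined from compound competition for the radioligand.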

[2] = biological target: T1, Calcitonin gene-related peptide type 1 receptor; experiment: Antagonist activity at CGRP receptor in human SK-N-MC cells assessed as inhibition of CGRP-stimulated formation of cyclic AMP; type: functional, cell-based
[3] = biological target: cytochrome P450 (isoform not stated) (Homo sapiens, UniProt P04798+P05177+P05181+P08684+P10632+P10635+P11509+P11712+P13584+P20813+P20815+P20853+P24462+P24903+P33260+P33261+P51589+P78329+P98187+Q02928+Q08477+Q16678+Q16696+Q5TCH4+Q6VVX0+Q7Z449+Q8TAV3+Q96SQ9+Q9HB55); experiment: Inhibition of cytochrome P450; type: ADME
[4] = Inhibition of CGRP-induced dilation in potassium chloride pre-contracted ex vivo migraine model of human intracranial artery rings
[5] = biological target: Cytochrome P450 3A4 (Homo sapiens, UniProt P08684); experiment: Inhibition of CYP3A4; type: ADME
Cytochrome P450 3A4, sequence (P08684 whole entry): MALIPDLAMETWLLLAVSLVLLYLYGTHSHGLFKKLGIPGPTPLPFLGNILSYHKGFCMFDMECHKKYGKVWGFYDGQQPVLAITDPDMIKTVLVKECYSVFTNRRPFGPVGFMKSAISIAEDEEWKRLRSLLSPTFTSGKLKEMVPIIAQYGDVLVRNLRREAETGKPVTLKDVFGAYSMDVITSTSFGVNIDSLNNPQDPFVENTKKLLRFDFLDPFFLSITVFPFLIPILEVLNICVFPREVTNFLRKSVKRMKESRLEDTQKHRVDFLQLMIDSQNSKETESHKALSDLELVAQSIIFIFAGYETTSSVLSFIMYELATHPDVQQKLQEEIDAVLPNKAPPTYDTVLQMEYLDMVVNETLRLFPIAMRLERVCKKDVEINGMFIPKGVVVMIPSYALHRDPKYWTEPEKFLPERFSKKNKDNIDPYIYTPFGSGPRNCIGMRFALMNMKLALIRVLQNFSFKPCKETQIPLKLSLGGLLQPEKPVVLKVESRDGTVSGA

[6] = Metabolic stability of the compound in rat liver microsomes assessed as compound remaining at 3 uM after 10 mins; type: ADME, Microsome; conditions: read-out: Stability
[7] = biological target: Cytochrome P450 2C19 (Homo sapiens, UniProt P33261); experiment: Inhibition of recombinant CYP2C19; type: ADME
Cytochrome P450 2C19, sequence (P33261 whole entry): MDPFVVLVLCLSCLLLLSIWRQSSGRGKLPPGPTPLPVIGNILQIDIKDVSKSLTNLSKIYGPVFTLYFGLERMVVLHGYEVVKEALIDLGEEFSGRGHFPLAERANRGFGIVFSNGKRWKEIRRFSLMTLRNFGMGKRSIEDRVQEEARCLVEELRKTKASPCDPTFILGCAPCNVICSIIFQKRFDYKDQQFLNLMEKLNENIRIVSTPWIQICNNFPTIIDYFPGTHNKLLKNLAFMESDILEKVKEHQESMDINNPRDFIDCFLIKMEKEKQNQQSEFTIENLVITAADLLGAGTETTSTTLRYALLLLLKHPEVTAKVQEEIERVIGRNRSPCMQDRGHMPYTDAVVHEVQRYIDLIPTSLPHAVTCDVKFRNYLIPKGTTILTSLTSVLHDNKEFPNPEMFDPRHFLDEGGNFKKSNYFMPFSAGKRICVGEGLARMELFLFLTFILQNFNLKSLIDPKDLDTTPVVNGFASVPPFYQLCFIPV

[8] = biological target: Cytochrome P450 2C9 (Homo sapiens, UniProt P11712); experiment: Inhibition of recombinant CYP2C9; type: ADME
Cytochrome P450 2C9, sequence (P11712 whole entry): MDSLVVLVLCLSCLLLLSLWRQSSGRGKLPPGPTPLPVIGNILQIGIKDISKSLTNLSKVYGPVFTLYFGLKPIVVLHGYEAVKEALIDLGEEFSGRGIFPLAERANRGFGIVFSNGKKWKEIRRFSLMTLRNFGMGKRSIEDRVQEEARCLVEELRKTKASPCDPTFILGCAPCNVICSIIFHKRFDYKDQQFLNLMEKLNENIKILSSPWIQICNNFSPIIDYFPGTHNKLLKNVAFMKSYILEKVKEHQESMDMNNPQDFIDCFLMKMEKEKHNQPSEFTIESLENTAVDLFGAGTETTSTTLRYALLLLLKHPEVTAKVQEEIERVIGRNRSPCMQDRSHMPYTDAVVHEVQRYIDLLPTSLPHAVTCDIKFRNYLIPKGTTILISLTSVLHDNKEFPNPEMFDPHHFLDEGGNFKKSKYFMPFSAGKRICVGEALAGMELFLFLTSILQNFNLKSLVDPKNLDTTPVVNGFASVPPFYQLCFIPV

[9] = Metabolic stability of the compound in human liver microsomes assessed as compound remaining at 3 uM after 10 mins; type: ADME, Microsome; conditions: read-out: Stability
[10] = biological target: T2, Cytochrome P450 1A2 (Homo sapiens, UniProt P05177); experiment: Inhibition of recombinant CYP1A2; type: ADME
T2 sequence (P05177 whole entry): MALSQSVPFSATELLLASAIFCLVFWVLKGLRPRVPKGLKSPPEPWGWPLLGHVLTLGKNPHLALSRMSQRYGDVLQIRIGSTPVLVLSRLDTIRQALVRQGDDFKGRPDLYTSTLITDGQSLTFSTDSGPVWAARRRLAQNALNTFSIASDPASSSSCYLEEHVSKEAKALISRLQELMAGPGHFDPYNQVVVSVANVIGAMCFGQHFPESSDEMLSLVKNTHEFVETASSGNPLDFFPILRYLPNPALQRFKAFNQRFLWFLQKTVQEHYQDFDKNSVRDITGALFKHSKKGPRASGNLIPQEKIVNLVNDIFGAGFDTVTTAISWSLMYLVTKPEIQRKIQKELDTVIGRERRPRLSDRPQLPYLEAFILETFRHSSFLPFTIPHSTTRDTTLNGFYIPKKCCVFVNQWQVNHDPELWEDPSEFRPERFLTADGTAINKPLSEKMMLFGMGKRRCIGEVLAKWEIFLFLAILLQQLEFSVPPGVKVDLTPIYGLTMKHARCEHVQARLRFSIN

T1 sequence (Q16602 whole entry, one chain of several): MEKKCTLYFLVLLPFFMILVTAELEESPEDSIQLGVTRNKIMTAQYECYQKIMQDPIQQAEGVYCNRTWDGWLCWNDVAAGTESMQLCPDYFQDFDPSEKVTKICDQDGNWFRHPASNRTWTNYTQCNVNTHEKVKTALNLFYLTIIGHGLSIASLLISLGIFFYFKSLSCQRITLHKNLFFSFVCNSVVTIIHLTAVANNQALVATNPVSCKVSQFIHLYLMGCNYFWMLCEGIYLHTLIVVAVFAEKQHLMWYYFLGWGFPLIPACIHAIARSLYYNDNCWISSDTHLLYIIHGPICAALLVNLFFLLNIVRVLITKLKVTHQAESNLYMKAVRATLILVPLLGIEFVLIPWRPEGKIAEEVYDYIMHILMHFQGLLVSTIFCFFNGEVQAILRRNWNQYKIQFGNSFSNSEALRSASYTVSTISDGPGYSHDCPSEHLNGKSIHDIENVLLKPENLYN

IC50 [1]	EC50 [2]	Structure (SMILES)	further results
3 nM	–	O=C(N[C@H](Cc1csc2ccccc12)C(=O)N1CCC(N2CCCCC2)CC1)N1CCC(N2Cc3ccccc3NC2=O)CC1	–
20 nM	13 nM	O=C(N[C@H](Cc1csc2ccccc12)C(=O)N1CCC(N2CCCCC2)CC1)N1CCC2(CC1)N=C(c1ccccc1)NC2=O	IC50 [3]: > 40000 nM; EC50 [4]: 63 nM; IC50 [5]: < 1000 nM
8500 nM	–	O=C(N[C@H](Cc1csc2ccccc12)C(=O)N1CCC(N2CCCCC2)CC1)N1CCC2(CC1)N=C(C1CCCCC1)NC2=O	–
170 nM	–	O=C(N[C@H](Cc1csc2ccccc12)C(=O)N1CCC(N2CCCCC2)CC1)N1CCC2(CC1)C(=O)Nc1ccccc12	–
210 nM	–	O=C(N[C@H](Cc1csc2ccccc12)C(=O)N1CCC(N2CCCCC2)CC1)N1CCC2(CC1)N=C(c1cccnc1)NC2=O	–
23 nM	12 nM	O=C1CC2(CCN(C(=O)N[C@H](Cc3csc4ccccc34)C(=O)N3CCC(N4CCCCC4)CC3)CC2)c2ccccc2N1	–
330 nM	–	O=C(N[C@H](Cc1csc2ccccc12)C(=O)N1CCC(N2CCCCC2)CC1)N1CCC2(CC1)C(=O)NCN2c1ccccc1	–
5 nM	3 nM	O=C1Nc2ccccc2C2(CCN(C(=O)N[C@H](Cc3csc4ccccc34)C(=O)N3CCC(N4CCCCC4)CC3)CC2)N1	remaining at 10 min, 3 µM [6]: 100%; EC50 [4]: 32 nM; IC50 [7]: > 40000 nM; IC50 [8]: > 40000 nM; remaining at 10 min, 3 µM [9]: 82%; IC50 [10]: > 40000 nM; IC50 [5]: 100 nM
9 nM	–	O=C(N[C@H](Cc1csc2ccccc12)C(=O)N1CCC(N2CCCCC2)CC1)N1CCC(n2c(=O)[nH]c3ccccc32)CC1	–
860 nM	–	CN1c2ccccc2C(=O)NC12CCN(C(=O)N[C@H](Cc1csc3ccccc13)C(=O)N1CCC(N3CCCCC3)CC1)CC2	–
150 nM	130 nM	O=C1NCC2(CCN(C(=O)N[C@H](Cc3csc4ccccc34)C(=O)N3CCC(N4CCCCC4)CC3)CC2)c2ccccc21	–
1400 nM	–	O=C(N[C@H](Cc1csc2ccccc12)C(=O)N1CCC(N2CCCCC2)CC1)N1CCC2(CC1)N=C(c1ccncc1)NC2=O	–
20 nM	31 nM	O=C1Nc2ccccc2C2(CCN(C(=O)N[C@H](Cc3csc4ccccc34)C(=O)N3CCC(N4CCCCC4)CC3)CC2)O1	IC50 [3]: > 40000 nM; EC50 [4]: 19 nM; IC50 [5]: < 1000 nM
29 nM	15 nM	O=C1Cc2ccccc2C2(CCN(C(=O)N[C@H](Cc3csc4ccccc34)C(=O)N3CCC(N4CCCCC4)CC3)CC2)N1	–
4 nM	–	O=C(N[C@H](Cc1csc2ccccc12)C(=O)N1CCC(C2CCNCC2)CC1)N1CCC(n2c(=O)[nH]c3ccccc32)CC1	–
